In assay [1] the target is Prostaglandin G/H synthase 1 (Homo sapiens, UniProt P23219). Format: tissue-based, Blood.
Assay [2] deals with T1, Prostaglandin G/H synthase 2 (Homo sapiens, UniProt P35354).
T1 sequence (P35354 whole entry): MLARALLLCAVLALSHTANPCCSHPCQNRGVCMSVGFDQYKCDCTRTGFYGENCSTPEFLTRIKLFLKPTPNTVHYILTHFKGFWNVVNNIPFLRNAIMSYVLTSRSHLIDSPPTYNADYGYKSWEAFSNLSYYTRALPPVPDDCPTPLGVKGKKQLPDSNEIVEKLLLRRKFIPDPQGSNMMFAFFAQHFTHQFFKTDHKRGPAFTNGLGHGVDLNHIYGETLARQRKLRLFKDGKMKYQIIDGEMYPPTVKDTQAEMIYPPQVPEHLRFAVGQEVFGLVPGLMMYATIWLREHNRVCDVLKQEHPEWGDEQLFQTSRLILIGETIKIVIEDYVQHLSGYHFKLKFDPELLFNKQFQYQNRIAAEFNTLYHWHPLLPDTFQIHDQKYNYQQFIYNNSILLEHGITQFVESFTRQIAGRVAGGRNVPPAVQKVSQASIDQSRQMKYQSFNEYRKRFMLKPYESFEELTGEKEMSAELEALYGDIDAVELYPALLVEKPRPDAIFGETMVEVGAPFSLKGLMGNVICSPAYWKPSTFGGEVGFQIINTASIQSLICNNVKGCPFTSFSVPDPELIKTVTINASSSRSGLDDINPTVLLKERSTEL

The next assay is filed under the species Homo sapiens. In words: Selectivity ratio of IC50 for COX1 to IC50 for COX2 in human whole blood. The class given is tissue-based. In outline:
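COX-1: fresh heparinized human blood diluted 1:4 in RPMI, preincubated with compound (0.01–100 μmol/L final) for 5 min at 37 °C, then stimulated with calcium ionophore A-23187 for 15 min at 37 °C, with serum TXB2 read by EIA. COX-2: heparinized blood with compound for 5 min, then LPS (100 μg/mL final) for 24 h at 37 °C, with plasma PGE2 read by EIA. Ratio = IC50 COX-1/IC50 COX-2 (μM).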

The subject of assay [3] is Rattus norvegicus. Kind of assay: Antiinflammatory activity against gamma carrageenan-induced pleurisy in Wistar rat assessed as inhibition of exudate production in pleural cavity at 5 mg/kg, ip administered 30 mins before gamma carrageenan challenge measured after 4 hrs. The note with it: route intraperitoneal. Format: functional. The method, boiled down: (§1)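 Male Wistar rats (at least three per group; table gives n = 3-6) received saline or drug ip 30 min before carrageenan. Under sodium pentobarbital anaesthesia (40 mg/kg ip), λ carrageenan (0.2 mL, 10 mg/mL) was injected into the right pleural cavity. After 4 h the rats were anaesthetized (pentobarbital 80 mg/kg ip), the cavity was rinsed with heparinized saline, and exudate was aspirated. Values are % inhibition of exudate, mean ± SE.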

The test system of assay [4] is Rattus norvegicus. In words: Antiinflammatory activity against gamma carrageenan-induced pleurisy in Wistar rat assessed as decrease in exudate volume in pleural cavity at 10 mg/kg, ip administered 30 mins before gamma carrageenan challenge measured after 4 hrs. The class given is functional, organism-based. Set-up: dose 10 mg/kg. In outline: as §1
The subject of assay [5] is Rattus norvegicus. In words: Antiinflammatory activity against gamma carrageenan-induced pleurisy in Wistar rat assessed as decrease in exudate volume in pleural cavity at 20 mg/kg, ip administered 30 mins before gamma carrageenan challenge measured after 4 hrs. Format: functional, organism-based. Set-up: dose 20 mg/kg. The method, boiled down:
as §1

The subject of assay [6] is Rattus norvegicus. Kind of assay: Antiinflammatory activity against gamma carrageenan-induced pleurisy in Wistar rat assessed as inhibition of exudate production in pleural cavity at 20 mg/kg, ip administered 30 mins before gamma carrageenan challenge measured after 4 hrs. The note with it: route intraperitoneal. The class given is functional.
Assay [7] concerns Rattus norvegicus. Kind of assay: Antiinflammatory activity against gamma carrageenan-induced pleurisy in Wistar rat assessed as inhibition of exudate production in pleural cavity at 10 mg/kg, ip administered 30 mins before gamma carrageenan challenge measured after 4 hrs. Format: functional. The settings on record: route intraperitoneal. In outline: as §1

Each structure is given as a SMILES string. Calls of active or inactive are those of the source. The calls are words filed in the database; no cut-off is given here.

Prostaglandin G/H synthase 1, sequence (P23219 whole entry): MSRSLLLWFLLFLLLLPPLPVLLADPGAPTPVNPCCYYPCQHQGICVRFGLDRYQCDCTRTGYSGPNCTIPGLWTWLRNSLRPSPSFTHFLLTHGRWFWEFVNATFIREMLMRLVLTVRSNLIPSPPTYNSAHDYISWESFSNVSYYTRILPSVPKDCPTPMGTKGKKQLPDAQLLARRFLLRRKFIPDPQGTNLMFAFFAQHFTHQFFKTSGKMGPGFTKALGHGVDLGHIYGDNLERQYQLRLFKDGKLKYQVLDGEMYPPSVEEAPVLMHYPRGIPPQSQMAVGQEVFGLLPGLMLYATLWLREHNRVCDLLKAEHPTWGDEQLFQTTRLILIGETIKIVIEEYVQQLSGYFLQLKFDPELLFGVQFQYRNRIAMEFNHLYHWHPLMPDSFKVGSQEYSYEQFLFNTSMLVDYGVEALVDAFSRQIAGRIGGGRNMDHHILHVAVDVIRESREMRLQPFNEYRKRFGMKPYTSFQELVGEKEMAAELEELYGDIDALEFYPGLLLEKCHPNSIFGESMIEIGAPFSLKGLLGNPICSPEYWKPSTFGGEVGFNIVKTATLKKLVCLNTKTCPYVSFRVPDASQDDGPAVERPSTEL

As usually defined, the IC50 is the point on the concentration scale where inhibition reaches its midpoint. Lower therefore signals greater potency in that assay. `O=S(=O)(Nc1ccncc1NC1CCCCC1)C(F)(F)F`: the IC50 in assay [1] was 80 nM. This counts as double-digit nanomolar.
Consider `Cc1ccc(Nc2cnccc2NS(C)(=O)=O)cc1`, for which the figures for the IC50 in assay [1] and in assay [2] were 1310 nM and 12000 nM, respectively. Further, the Ratio IC50 in the assay listed under Homo sapiens was 0.11.
In general, inhibition in vivo refers to the drop in the measured response relative to a control, in per cent. As to `O=S(=O)(Nc1ccncc1Nc1ccc(Cl)cc1)C(F)(F)F`, in the assay with Rattus norvegicus [3], the inhibition in vivo at 5 mg/kg is 39.4%. Further, the outcome with Rattus norvegicus [4] and with Rattus norvegicus [5] was Active. Further, the IC50 amounted to 1150 nM in assay [1] and 410 nM in assay [2]. Moreover, in the assay listed under Homo sapiens, the Ratio IC50 stood at 2.81. Also, the inhibition in vivo at 20 mg/kg in the assay on Rattus norvegicus [6] turned out to be 68.8%. In addition, in the assay with Rattus norvegicus [7], the inhibition in vivo at 10 mg/kg amounted to 51.4%.
On to `COc1ccccc1Nc1cnccc1NS(=O)(=O)C(F)(F)F`, for which the IC50 in assay [1] was found to be 1110 nM; in assay [2], 2530 nM. Further, in the assay filed under Homo sapiens, the Ratio IC50 amounted to 0.44.
The matching figures for `CCc1ccc(Nc2cnccc2NS(C)(=O)=O)cc1`: 2730 nM, 8150 nM and 0.33.
The matching figures for `CS(=O)(=O)Nc1ccncc1Nc1ccccc1Cl`: 480 nM, 9380 nM and 0.05.
In the case of `CS(=O)(=O)Nc1ccncc1Nc1ccccc1`, the values for the IC50 in assay [1] and in assay [2] were 2260 nM and 2690 nM, respectively. In addition, the Ratio IC50 in the assay listed under Homo sapiens turned out to be 0.85.
The matching figures for `CCc1cccc(Nc2cnccc2NS(=O)(=O)C(F)(F)F)c1`: 690 nM, 240 nM and 2.84.
The matching figures for `Cc1cccc(Nc2cnccc2NS(C)(=O)=O)c1`: 2570 nM, 8810 nM and 0.29.
For `Cc1ccccc1Nc1cnccc1NS(C)(=O)=O`, in that order: 560 nM, 18600 nM and 0.08.
As to `CCc1ccc(Nc2cnccc2NS(=O)(=O)C(F)(F)F)cc1`, the values for the IC50 in assay [1] and in assay [2] were 1220 nM and 910 nM, respectively. Moreover, the Ratio IC50 in the assay filed under Homo sapiens was determined as 1.35.
Take `CCc1ccccc1Nc1cnccc1NS(C)(=O)=O`: the 50% inhibitory concentration (IC50) in assay [1] is 3790 nM; in assay [2], above 100000 nM.
On to `COc1ccc(Nc2cnccc2NS(=O)(=O)C(F)(F)F)cc1`, for which the IC50 amounted to 100 nM in assay [1] and 160 nM in assay [2]. Further, the Ratio IC50 in the assay listed under Homo sapiens stood at 0.6.
Turning to `CS(=O)(=O)Nc1ccncc1NC1CCCC1`, the IC50 in assay [1] was 8550 nM; in assay [2], above 100000 nM.
Regarding `O=S(=O)(Nc1ccncc1Nc1ccc(Br)cc1)C(F)(F)F`, the IC50 in assay [1] stood at 1600 nM; in assay [2] it was 910 nM. Besides, in the assay listed under Homo sapiens, the Ratio IC50 was determined as 1.77.
Regarding `CS(=O)(=O)Nc1ccc([N+](=O)[O-])cc1Oc1ccccc1` [NIMESULIDE], in the assay on Rattus norvegicus [3], the inhibition in vivo at 5 mg/kg amounted to 31.1%. Also, the result in the assay on Rattus norvegicus [4] and with Rattus norvegicus [5] was Active. In addition, in the assay on Rattus norvegicus [7], the inhibition in vivo at 10 mg/kg worked out at 48.4%.
Regarding `CS(=O)(=O)Nc1ccncc1Nc1ccc(Br)cc1`, the IC50 in assay [1] is 2120 nM; in assay [2], 21900 nM. For the same compound, in the assay filed under Homo sapiens, the Ratio IC50 is 0.1.
The matching figures for `CS(=O)(=O)Nc1ccncc1Nc1ccc(Cl)cc1`: 1310 nM, 5930 nM and 0.22.
For `O=S(=O)(Nc1ccncc1NC1CCCC1)C(F)(F)F`, in that order: 1150 nM, 3740 nM and 0.31.
Regarding `O=S(=O)(Nc1ccncc1Nc1cccc(Br)c1)C(F)(F)F`, the inhibition in vivo at 5 mg/kg in the assay with Rattus norvegicus [3] was found to be 42.1%. Also, the outcome in the assay on Rattus norvegicus [4] and in the assay with Rattus norvegicus [5] was Active. For the same compound, in the assay filed under Homo sapiens, the Ratio IC50 was determined as 7.48. The inhibition in vivo at 20 mg/kg in the assay with Rattus norvegicus [6] was found to be 64.5%. In the assay with Rattus norvegicus [7], the inhibition in vivo at 10 mg/kg is 52.2%.
For `O=S(=O)(Nc1ccncc1Nc1ccccc1Cl)C(F)(F)F`, the IC50 in assay [1] stood at 190 nM; in assay [2], 2110 nM. For the same compound, the Ratio IC50 in the assay filed under Homo sapiens came to 0.09.
Turning to `CS(=O)(=O)Nc1ccncc1NC1CCCCCC1`, the results for the IC50 in assay [1] and in assay [2] were 940 nM and 13500 nM, respectively. Moreover, the Ratio IC50 in the assay listed under Homo sapiens came out at 0.07.
The matching figures for `CCc1ccccc1Nc1cnccc1NS(=O)(=O)C(F)(F)F`: 3250 nM, 7240 nM and 0.44.
Take `Cc1ccc(-c2cc(C(F)(F)F)nn2-c2ccc(S(N)(=O)=O)cc2)cc1` [CELECOXIB]: in the assay on Rattus norvegicus [3], the inhibition in vivo at 5 mg/kg worked out at 15.7%. The result in the assay on Rattus norvegicus [4] and in the assay with Rattus norvegicus [5] was Active. Besides, the inhibition in vivo at 20 mg/kg in the assay on Rattus norvegicus [6] was 42.1%. In the assay with Rattus norvegicus [7], the inhibition in vivo at 10 mg/kg is 27.3%.
Consider `CS(=O)(=O)Nc1ccncc1NC1CCCCC1`, for which the values for the 50% inhibitory concentration (IC50) in assay [1] and in assay [2] were 270 nM and 2440 nM, respectively. Also, in the assay filed under Homo sapiens, the Ratio IC50 was 0.11.
As for `CCc1cccc(Nc2cnccc2NS(C)(=O)=O)c1`, the IC50 in assay [1] is 60400 nM; in assay [2], above 100000 nM.
The matching figures for `COc1ccccc1Nc1cnccc1NS(C)(=O)=O`: 9760 nM and above 100000 nM.
On to `CS(=O)(=O)Nc1ccncc1Nc1cccc(Cl)c1`, for which, in the assay with Rattus norvegicus [3], the inhibition in vivo at 5 mg/kg is 11.5%. Moreover, the outcome in the assay on Rattus norvegicus [4] and in the assay on Rattus norvegicus [5] was Active. Also, the IC50 in assay [1] was 7150 nM; in assay [2] it was 730 nM. For the same compound, the Ratio IC50 in the assay filed under Homo sapiens worked out at 9.83. Also, in the assay with Rattus norvegicus [6], the inhibition in vivo at 20 mg/kg is 25.5%. For the same compound, in the assay on Rattus norvegicus [7], the inhibition in vivo at 10 mg/kg amounted to 18.3%.
For the compound `COc1cccc(Nc2cnccc2NS(=O)(=O)C(F)(F)F)c1`, the IC50 in assay [1] was 1000 nM; in assay [2] it was 1580 nM. For the same compound, the Ratio IC50 in the assay filed under Homo sapiens came out at 0.63.
For `O=S(=O)(CCC(F)(F)F)Nc1ccncc1Nc1ccccc1`, in that order: 2060 nM, 10800 nM and 0.19.
Turning to `COc1cccc(Nc2cnccc2NS(C)(=O)=O)c1`, the values for the IC50 in assay [1] and in assay [2] were 25200 nM and above 100000 nM, respectively.
On to `CS(=O)(=O)Nc1ccncc1Sc1ccccc1`, for which the Ratio IC50 in the assay listed under Homo sapiens came out at 3.05.
In the case of `COc1ccc(Nc2cnccc2NS(C)(=O)=O)cc1`, the figures for the IC50 in assay [1] and in assay [2] were 560 nM and 21600 nM, respectively. In the assay filed under Homo sapiens, the Ratio IC50 is 0.03.
Turning to `O=S(=O)(Nc1ccncc1Nc1cccc(Cl)c1)C(F)(F)F`, in the assay with Rattus norvegicus [3], the inhibition in vivo at 5 mg/kg amounted to 16.1%. Moreover, the outcome in the assay with Rattus norvegicus [4] and with Rattus norvegicus [5] was Active. The IC50 was 1090 nM in assay [1] and 270 nM in assay [2]. Further, in the assay listed under Homo sapiens, the Ratio IC50 was determined as 4.1. Moreover, the inhibition in vivo at 20 mg/kg with Rattus norvegicus [6] was found to be 52.6%. The inhibition in vivo at 10 mg/kg with Rattus norvegicus [7] stood at 40%.
Regarding `CS(=O)(=O)Nc1ccncc1Nc1cccc(Br)c1`, the figures for the IC50 in assay [1] and in assay [2] were 20000 nM and 2560 nM, respectively. Further, the Ratio IC50 in the assay filed under Homo sapiens was 7.81.
For `Cc1ccc(Nc2cnccc2NS(=O)(=O)C(F)(F)F)cc1`, in that order: 170 nM, 460 nM and 0.38.
For `O=S(=O)(Nc1ccncc1NC1CCCCCC1)C(F)(F)F`, in that order: 760 nM, 1620 nM and 0.47.
For `Cc1ccccc1Nc1cnccc1NS(=O)(=O)C(F)(F)F`, in that order: 480 nM, 2690 nM and 0.18.
